Laboratory results reported in PMC11571122 (RSC Advances, 2024).

How the values were obtained:
human Gal-1 = human Gal-1 (Homo sapiens, UniProt P09382); experiment: Fluorescence spectroscopy binding constant, Gal-1; settings: for Gal-1 Ka: fluorescence, modified Stern–Volmer plot, 25 mM Tris-HCl pH 8
Outline: (§1)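 Human Gal-1 was cloned into pET-28a(+), expressed in E. coli BL21(DE3) and purified by Ni2+-NTA. Gal-3 and LdPase were produced similarly. Buffers: Gal-1 and Gal-3 in 25 mM Tris-HCl pH 8; LdPase in sodium phosphate pH 7. Intrinsic emission was scanned 300–400 nm (excitation 280 nm, 100 nm min−1) across ligand concentrations. Ka came from a modified Stern–Volmer plot of the log quenching term (F0 = no ligand, F = with ligand) versus log ligand concentration.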

human Gal-3 = human Gal-3 (Homo sapiens, UniProt P17931); experiment: Fluorescence spectroscopy binding constant, Gal-3; settings: for binding to Gal-3 compared to Gal-1: fluorescence spectroscopy; for Gal-3 Ka: fluorescence, 25 mM Tris-HCl pH 8
Outline: as §1

Gal-1 = Gal-1 ELISA enzymatic assay; type: cell-based, human; settings: 20 μM, 24 h, HCT-116 cells
Outline: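 HCT-116 cells were treated with test compound at 20 μM for 24 h, and the secreted-protein supernatant was collected. Equal amounts were diluted 2-fold in calibrator diluent and incubated 2 h at room temperature with shaking on human Gal-1 ELISA plates (commercial kit, manufacturer's protocol), then washed. HRP-conjugated Gal-1 polyclonal antibody was added for 2 h, then substrate for 30 min, then stop solution. Absorbance was read at 450 nm.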

[1] = system: Leishmania donovani phosphatase (LdPase); experiment: Fluorescence spectroscopy binding, LdPase
Outline: as §1

Sequence of human Gal-1 (P09382 whole entry): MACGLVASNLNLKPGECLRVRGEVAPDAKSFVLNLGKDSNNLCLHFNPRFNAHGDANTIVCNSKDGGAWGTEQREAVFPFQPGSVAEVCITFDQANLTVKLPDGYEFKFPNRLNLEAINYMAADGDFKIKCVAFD
Sequence of human Gal-3 (P17931 whole entry): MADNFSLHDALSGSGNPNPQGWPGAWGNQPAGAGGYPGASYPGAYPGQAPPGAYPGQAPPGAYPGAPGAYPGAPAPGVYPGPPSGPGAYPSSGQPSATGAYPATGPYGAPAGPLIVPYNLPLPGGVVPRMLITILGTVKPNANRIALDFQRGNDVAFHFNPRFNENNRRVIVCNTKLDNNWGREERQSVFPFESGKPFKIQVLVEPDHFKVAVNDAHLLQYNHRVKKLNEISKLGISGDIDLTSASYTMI

Row | Gal-1 Ka (human Gal-1) | Gal-1 binding constant (Ka) (human Gal-1; fluorescence spectroscopy) [M⁻¹] | binding to Gal-3 compared to Gal-1 (human Gal-3) | Gal-3 Ka (human Gal-3) | binding to LdPase [1] | Substance | % Inhibition (EA) (Gal-1) [%]
1 | 6.5 10^4 M^−1 |  |  |  |  | 2-(2,6-Dimethylmorpholino)-N-(5-(2-oxo-2H-chromen-3-yl)thiazol-2-yl)acetamide [Compound 10e] | 
2 | 2.1 10^4 M^−1 |  |  |  |  | 2-(4-Ethylpiperazin-1-yl)-N-(5-(2-oxo-2H-chromen-3-yl)thiazol-2-yl)acetamide [Compound 10b] | 
3 | 9.3 10^4 M^−1 |  | significantly lower binding | 1.1 10^−6 M^−1 | no detectable binding | N-(5-(2-Oxo-2H-chromen-3-yl)thiazol-2-yl)-2-(4-(pyridin-2-yl)piperazin-1-yl)acetamide [Compound 10f] | 80.57 ± 1.77
4 | 8.8 10^4 M^−1 |  |  |  |  | N-(5-(2-Oxo-2H-chromen-3-yl)thiazol-2-yl)-2-(piperazin-1-yl)acetamide [Compound 10a] | 58.19 ± 1.12

More lines, now with the values behind:

Row | Substance | Gal-1 Ka (human Gal-1) | Gal-1 binding constant (Ka) (human Gal-1; fluorescence spectroscopy) [M⁻¹] | binding to Gal-3 compared to Gal-1 (human Gal-3) | Gal-3 Ka (human Gal-3) | binding to LdPase [1] | % Inhibition (EA) (Gal-1) [%]
5 | 2-(4-(2-Hydroxyethyl)piperazin-1-yl)-N-(5-(2-oxo-2H-chromen-3-yl)thiazol-2-yl)acetamide [Compound 10c] | 4.1 10^4 M^−1 |  |  |  |  | 
6 | 2-(4-(2-Methoxyphenyl)piperazin-1-yl)-N-(5-(2-oxo-2H-chromen-3-yl)thiazol-2-yl)acetamide [Compound 10g] | 9.8 10^4 M^−1 | 98000 | significantly lower binding | 1.0 10^−6 M^−1 | no detectable binding | 58.19 ± 3.28
7 | 2-(4-(4-Nitrophenyl)piperazin-1-yl)-N-(5-(2-oxo-2H-chromen-3-yl)thiazol-2-yl)acetamide [Compound 10h] |  |  |  |  |  | <10
8 | 2-(4-Methylpiperidin-1-yl)-N-(5-(2-oxo-2H-chromen-3-yl)thiazol-2-yl)acetamide [Compound 10i] |  |  |  |  |  | <10
9 | N-(5-(2-Oxo-2H-chromen-3-yl)thiazol-2-yl)-2-(4-phenylpiperazin-1-yl)acetamide [Compound 10d] | 6.6 10^4 M^−1 |  |  |  |  | 56.73 ± 2.13
